Experiment [1] is described as follows: Displacement of [125I]hU-2 from human recombinant urotensin receptor expressed in HEK293 cells. In kind it is cell-based. The method in brief:
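Radioligand binding with [125I]hU-II on membranes of HEK293 cells stably expressing recombinant human UT receptor. Ki given as the mean of at least two determinations (SD <±0.3 log units).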

Experiment [2] concerns the target Kappa-type opioid receptor (Homo sapiens, UniProt P41145). In words: Agonist activity at human kappa opioid receptor expressed in CHO-K1 cells by [35S]GTPgamma binding assay. In kind it is functional, cell-based. The essentials:
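Human κ-opioid receptor, membranes from BacMam-transduced CHO-K1 cells. Agonism read as [35S]GTPγS binding, detected by LEADseeker SPA. EC50 reported from a single run or as the mean of two runs (SD <±0.3 log units).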

Experiment [3] in a line: Displacement of [125I]hU-2 from rat recombinant urotensin receptor expressed in HEK293 cells. The experiment is classed as cell-based.
For a further experiment, the species on record is Rattus norvegicus. In words: Selectivity ratio of Kb for urotensin receptor in Sprague-Dawley rat thoracic aorta to Ki for rat recombinant urotensin receptor. The experiment is classed as tissue-based.
The nature of experiment [4]: Antagonist activity at rat urotensin receptor in Sprague-Dawley rat thoracic aorta assessed as inhibition of urotensin-mediated contraction. In kind it is functional. The method in brief:
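Isolated rat aortic rings were contracted via UT, and the test agent's inhibition of that contraction was measured. The value is reported as a Kb, the mean of two determinations ± SEM.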

The record followed here is ChEMBL document CHEMBL1156601, “Aminomethylpiperazines as selective urotensin antagonists” (Bioorg Med Chem Lett, 2008).

Kappa-type opioid receptor, sequence (P41145 whole entry): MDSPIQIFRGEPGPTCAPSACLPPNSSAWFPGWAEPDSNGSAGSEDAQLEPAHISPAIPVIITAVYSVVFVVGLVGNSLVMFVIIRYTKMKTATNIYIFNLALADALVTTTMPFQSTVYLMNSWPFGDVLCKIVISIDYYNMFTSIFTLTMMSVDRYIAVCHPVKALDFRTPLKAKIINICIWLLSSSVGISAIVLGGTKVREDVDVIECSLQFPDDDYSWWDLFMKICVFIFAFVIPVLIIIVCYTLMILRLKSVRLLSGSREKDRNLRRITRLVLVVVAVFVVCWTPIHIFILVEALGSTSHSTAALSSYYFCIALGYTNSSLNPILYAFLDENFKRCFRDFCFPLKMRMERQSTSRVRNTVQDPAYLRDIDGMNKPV

`CN(CC(=O)N1CCN(C(=O)Nc2ccccc2)CC1CN1CCCC1)c1ccc(Cl)c(Cl)c1` (configuration not stated): the inhibition constant (Ki) in experiment [1] is 790 nM. This compound yielded an EC50 in experiment [2] of 4000 nM.

For `O=C(Cc1cccc2ccccc12)N1CCN(c2ccccc2)CC1CN1CCCC1` (configuration not stated), the inhibition constant Ki in experiment [1] amounted to 320 nM. In addition, the EC50 in experiment [2] was found to be 1.6 nM.

On to `O=C(Cn1c(=O)oc2ccccc21)N1CCN(S(=O)(=O)c2ccccc2)CC1CN1CCCC1` (configuration not stated), for which, in experiment [1], the Ki was 500 nM. Further, a half-maximal response in experiment [2] (EC50) required 1000 nM.

Turning to `COc1ccc(C(=O)N2CCN(C(=O)CN(C)c3ccc(Cl)c(Cl)c3)C(CN3CCCC3)C2)cc1OC` (configuration not stated), the inhibition constant Ki in experiment [1] turned out to be 400 nM. Further, the EC50 in experiment [2] is over 10000 nM.

For the compound `COc1ccc(Br)cc1S(=O)(=O)N1CCN(C(=O)Cn2c(=O)oc3ccc(Cl)cc32)C(CN2CCCC2)C1` (configuration not stated), the inhibition constant (Ki) in experiment [1] stood at 130 nM. Also, the EC50 in experiment [2] was found to be 790 nM.

In the case of `O=C(Cn1c(=O)oc2ccccc21)N1CCN(c2ccccc2)CC1CN1CCCC1` (configuration not stated), in experiment [1], the Ki came out at 130 nM. This compound registered an EC50 in experiment [2] of 400 nM.

In the case of `COc1ccc(S(=O)(=O)N2CCN(C(=O)Cn3c(=O)oc4ccc(Cl)cc43)C(CN3CCCC3)C2)cc1` (configuration not stated), in experiment [1], the Ki was found to be 25 nM. In experiment [2], this compound gave a concentration giving a half-maximal response (EC50) of 2000 nM.

For `CN(CC(=O)N1CCCCC1CN1CCCC1)c1ccc(Cl)c(Cl)c1` (configuration not stated), the Ki in experiment [1] was 500 nM. This compound also had an EC50 in experiment [2] of 3 nM.

Consider `N#Cc1cccc(S(=O)(=O)N2CCN(C(=O)Cn3c(=O)oc4ccc(Cl)cc43)C(CN3CCCC3)C2)c1` (configuration not stated), for which the inhibition constant Ki in experiment [1] turned out to be 10 nM. The compound also showed a 50% effective concentration (EC50) in experiment [2] of 630 nM.

With `COc1ccc(S(=O)(=O)N2CCN(C(=O)Cn3c(=O)oc4ccc(Cl)cc43)C(CN3CCCC3)C2)cc1OC` (configuration not stated), the Ki in experiment [1] was found to be 13 nM. The same compound came in with a half-maximal effective concentration (EC50) in experiment [2] of 320 nM.

In the case of `COc1cccc(S(=O)(=O)N2CCN(C(=O)Cn3c(=O)oc4ccc(Cl)cc43)C(CN3CCCC3)C2)c1` (configuration not stated), the Ki in experiment [1] was determined as 25 nM. The same compound displayed an EC50 in experiment [2] of 320 nM.

For `CN(CC(=O)N1CCN(S(=O)(=O)c2ccc(F)c(F)c2)CC1CN1CCCC1)c1ccc(Cl)c(Cl)c1` (configuration not stated), the Ki in experiment [1] is 130 nM. Further, the midpoint of the response in experiment [2], the EC50, lay at 400 nM.

`O=C(Cn1c(C(F)(F)F)nc2ccccc21)N1CCN(c2ccccc2)CC1CN1CCCC1` (configuration not stated): in experiment [1], the inhibitory constant (Ki) was found to be 79 nM.

Regarding `O=C(O)c1ccc(S(=O)(=O)N2CCN(C(=O)Cn3c(=O)oc4ccc(Cl)cc43)C(CN3CCCC3)C2)cc1` (configuration not stated), the figures for the inhibitory constant (Ki) in experiment [3] and in experiment [1] were 32 nM and 25 nM, respectively. Besides, in the experiment listed under Rattus norvegicus, the Ratio amounted to 2.6. In addition, the EC50 in experiment [2] turned out to be 2000 nM. In experiment [4], the Kb stood at 81.8 nM.

`CN(CC(=O)N1CCN(S(=O)(=O)c2cccc(Cl)c2)CC1CN1CCCC1)c1ccc(Cl)c(Cl)c1` (configuration not stated): the Ki in experiment [1] came out at 160 nM. The same compound displayed a half-maximal effective concentration (EC50) in experiment [2] of 200 nM.

For `CN(CC(=O)N1CCN(S(=O)(=O)c2ccc(Cl)cc2)CC1CN1CCCC1)c1ccc(Cl)c(Cl)c1` (configuration not stated), the Ki in experiment [1] amounted to 100 nM. This compound gave a half-maximal effective concentration (EC50) in experiment [2] of 790 nM.

Take `O=C(Cc1csc2ccc(Cl)cc12)N1CCN(c2ccccc2)CC1CN1CCCC1` (configuration not stated): in experiment [1], the inhibition constant Ki turned out to be 63 nM. Further, the half-maximal effective concentration (EC50) in experiment [2] was 2 nM.

Consider `O=C(Cn1c(=O)oc2ccc(Cl)cc21)N1CCN(S(=O)(=O)c2cc(C(F)(F)F)ccc2Cl)CC1CN1CCCC1` (configuration not stated), for which the inhibition constant Ki in experiment [1] is 13 nM. This compound showed a 50% effective concentration (EC50) in experiment [2] of 1000 nM.

Turning to `O=C(O)c1ccc(S(=O)(=O)N2CCN(C(=O)Cn3c(=O)oc4ccc(Cl)cc43)C(CN3CCCC3)C2)cc1O` (configuration not stated), the inhibition constant Ki in experiment [3] stood at 8 nM; in experiment [1] it was 13 nM. Besides, the Ratio in the experiment filed under Rattus norvegicus was determined as 1.3. For the same compound, in experiment [2], the 50% effective concentration (EC50) was 7900 nM. Also, the antagonist equilibrium constant (Kb) in experiment [4] was 10 nM.

For `CN(CC(=O)N1CCN(c2cccc(Cl)c2)CC1CN1CCCC1)c1ccc(Cl)c(Cl)c1` (configuration not stated), the inhibition constant Ki in experiment [1] turned out to be 63 nM. In experiment [2], this compound registered an EC50 of 4 nM.

As for `CN(CC(=O)N1CCN(S(C)(=O)=O)CC1CN1CCCC1)c1ccc(Cl)c(Cl)c1` (configuration not stated), the Ki in experiment [1] turned out to be 100 nM. For the same compound, the concentration giving a half-maximal response (EC50) in experiment [2] was determined as 3 nM.

On to `CN(CC(=O)N1CCN(c2ccccc2)CC1CN1CCCC1)c1ccc(Cl)c(Cl)c1` (configuration not stated), for which the Ki in experiment [1] was 250 nM. Further, the EC50 in experiment [2] is 1.3 nM.

For `O=C(Cn1c(=O)oc2ccc(Cl)cc21)N1CCN(S(=O)(=O)c2ccccc2)CC1CN1CCCC1` (configuration not stated), the inhibition constant (Ki) in experiment [1] was 20 nM. In experiment [2], this compound registered an EC50 of 790 nM.

Regarding `COc1cccc(N2CCN(C(=O)CN(C)c3ccc(Cl)c(Cl)c3)C(CN3CCCC3)C2)c1` (configuration not stated), the Ki in experiment [1] amounted to 50 nM. Also, the EC50 in experiment [2] was 3.2 nM.

As for `COc1cccc(S(=O)(=O)N2CCN(C(=O)CN(C)c3ccc(Cl)c(Cl)c3)C(CN3CCCC3)C2)c1` (configuration not stated), the inhibition constant Ki in experiment [1] was 79 nM. The same compound had an EC50 in experiment [2] of 79 nM.

With `CN(CC(=O)N1CCN(C(=O)c2ccc(C#N)cc2)CC1CN1CCCC1)c1ccc(Cl)c(Cl)c1` (configuration not stated), the Ki in experiment [1] is 1300 nM. For the same compound, the 50% effective concentration (EC50) in experiment [2] came to 3200 nM.

Turning to `CN(CC(=O)N1CCN(C(=O)c2ccncc2)CC1CN1CCCC1)c1ccc(Cl)c(Cl)c1` (configuration not stated), the inhibition constant Ki in experiment [1] was found to be 100 nM. In addition, in experiment [2], the EC50 amounted to 630 nM.

`CN(CC(=O)N1CCN(S(=O)(=O)c2ccccc2)CC1CN1CCCC1)c1ccc(Cl)c(Cl)c1` (configuration not stated): the inhibition constant Ki in experiment [1] was found to be 20 nM. Also, in experiment [2], it took 250 nM to reach a half-maximal effect (EC50).

`O=C(Cn1c(=O)oc2ccc(Cl)cc21)N1CCN(S(=O)(=O)c2ccccc2Br)CC1CN1CCCC1` (configuration not stated): the inhibition constant Ki in experiment [1] stood at 8 nM. In experiment [2], a half-maximal response (EC50) required 2000 nM. Moreover, the antagonist dissociation constant (Kb) in experiment [4] worked out at 52.8 nM.

As for `CN(CC(=O)N1CCN(C(=O)c2cccc(Cl)c2)CC1CN1CCCC1)c1ccc(Cl)c(Cl)c1` (configuration not stated), in experiment [1], the Ki came out at 130 nM. The compound also gave an EC50 in experiment [2] of over 10000 nM.

In the case of `O=C(Cn1c(=O)oc2ccc(Cl)cc21)N1CCN(S(=O)(=O)c2cccc(C(F)(F)F)c2)CC1CN1CCCC1` (configuration not stated), the inhibition constant Ki in experiment [1] came to 50 nM. Further, the half-maximal effective concentration (EC50) in experiment [2] stood at 2000 nM.

As to `CN(CC(=O)N1CCN(C(=O)c2ccccc2)CC1CN1CCCC1)c1ccc(Cl)c(Cl)c1` (configuration not stated), in experiment [1], the inhibition constant (Ki) was determined as 200 nM. The same compound yielded a half-maximal effective concentration (EC50) in experiment [2] of 7900 nM.

On to `COc1ccc(S(=O)(=O)N2CCN(C(=O)Cn3c(=O)oc4ccc(Cl)cc43)C(CN3CCCC3)C2)c(Br)c1OC` (configuration not stated), for which the inhibitory constant (Ki) in experiment [3] amounted to 10 nM; in experiment [1] it was 1.6 nM. Also, the Ratio in the experiment filed under Rattus norvegicus was 1.4. This compound had a half-maximal effective concentration (EC50) in experiment [2] of 1300 nM. Besides, the antagonist equilibrium constant (Kb) in experiment [4] amounted to 14.2 nM.

As for `CC(=O)Nc1ccc(S(=O)(=O)N2CCN(C(=O)Cn3c(=O)oc4ccc(Cl)cc43)C(CN3CCCC3)C2)cc1` (configuration not stated), the figures for the inhibition constant (Ki) in experiment [3] and in experiment [1] were 4 nM and 2.5 nM, respectively. Also, the Ratio in the experiment listed under Rattus norvegicus is 3.3. In experiment [2], this compound registered an EC50 of 1300 nM. Besides, in experiment [4], the antagonist equilibrium constant (Kb) amounted to 13.1 nM.

For `CN(CC(=O)N1CCN(c2ccc(F)c(F)c2)CC1CN1CCCC1)c1ccc(Cl)c(Cl)c1` (configuration not stated), the Ki in experiment [1] came out at 100 nM. The midpoint of the response in experiment [2], the EC50, lay at 6.3 nM.
